Test results published in article PMC8961603 (RSC Advances, 2022).
Converted amounts (≈) assume the structure as drawn. “Also recorded” adds a separate entry of the source.

Assays:
[1] = In vitro cytotoxicity assay; format: cell-based; settings: African green monkey, Vero cells, Vero IC50 cytotoxicity, MTT
[2] = tested on: Aedes aegypti larvae (midgut); assay: Histopathological analysis of larvae; format: in vivo; settings: 72 h exposure
[3] = tested on: third stage instar larvae of Aedes aegypti; assay: Larvicidal bioassay; format: in vivo; settings: for larvicidal activity (in words): 24, 48 and 72 h exposure, 50-250 μg ml^−1
[4] = tested on: human blood cells (red blood cell suspension); assay: Haemolytic assay; format: cell-based
Method in brief: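 Fresh anticoagulated human blood spun 10 min at 2000 rpm; pellet resuspended in 0.9% NaCl to a 2% v/v red cell suspension. Cells incubated with test compound at 25, 50 or 100 μg ml−1 for 1 h at 37 °C, 5% CO2. Haemoglobin release read at 540 nm. Controls were 1% v/v NaOH for complete lysis and 0.9% NaCl for none. Percent haemolysis was calculated.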

Vero cells = assay: In vitro cytotoxicity assay; format: cell-based; settings: MTT
[5] = 24 h exposure, log probit analysis
[6] = 48 h exposure, log probit analysis
[7] = 72 h exposure, log probit analysis
[8] = larvicidal LC50 used in QSAR training set, exposure time not given
[9] = Aedes aegypti, 24 h, 24 h exposure, log probit analysis
[10] = Aedes aegypti, 48 h, 48 h exposure, log probit analysis
[11] = Aedes aegypti, 72 h, 72 h exposure, log probit analysis

Which IC50 [1] does the source give for `COc1cc(C=NN2C(S)=NCN2/C=C/c2ccccc2)ccc1O` [CA 7, 2-Methoxy-4-[({2-[(E)-2-phenylethenyl]-5-sulfanyl-2,3-dihydro-1H-1,2,4-triazol-1-yl}imino)methyl] phenol] here?
Its IC50 is 295 ± 0.04 µg/mL (≈ 832 µM).

With `Nc1ccc(/C=C/C(=O)NNc2ccc([N+](=O)[O-])cc2[N+](=O)[O-])cc1` [ACA 1, (2E)-3-(4-Aminophenyl)-N′-(2,4-dinitrophenyl)prop-2-enehydrazide] as the compound, how does the IC50 [1] read?
Its IC50 is 285 ± 0.05 µg/mL (≈ 830 µM).

For “(2E)-3-(4-Aminophenyl)-N′-(2,4-dinitrophenyl)prop-2-enehydrazide [ACA 4]”, which “histopathological findings in larvae” value [2] is on record?
Its value is “severe lesions that primarily affected the midgut epithelium”.

And the “larvicidal activity (in words)” value [3]?
Its value is “slow mortality; also recorded: effectively showed larvicidal activity”.

What about the LC50 [3, 5] of the same compound?
The LC50 was 101.176 ppm.

And the LC90 [3, 5]?
Its LC90 is 358.428 ppm.

And the LC50 [3, 6]?
The LC50 was 88.823 ppm.

And the LC90 [3, 6]?
Its LC90 is 323.217 ppm.

And the LC50 [3, 7]?
The LC50 was 47.347 ppm.

What about the LC90 [3, 7] of the same compound?
Its LC90 is 240.784 ppm.

And the LC50 [3, 8]?
Its LC50 is 0.10 µM.

And the “Hemolytic (%)” value ([4]; Conc. 25 PPM)?
Its value is 1.736%.

And the “Hemolytic (%)” value ([4]; Conc. 50 PPM)?
The value was 2.122%.

And the “Hemolytic (%)” value ([4]; Conc. 100 PPM)?
The value was 3.460%.

And the “Vero IC50 cytotoxicity” value (Vero cells)?
The value was 328 ± 0.02 µg/mL.

With `CN(C)c1ccc(/C=C/C=NN2C(S)=NCN2/C=C/c2ccccc2)cc1` [CA 11, 2-({(2E)-3-[4-(Dimethylamino)phenyl]prop-2-en-1-ylidene}amino)-1-[(E)-2-phenylethenyl]-2,5-dihydro-1H-1,2,4-triazole-3-thiol] as the compound, how does the IC50 [1] read?
The IC50 was 229 ± 0.02 µg/mL (≈ 607 µM).

What does the source list for `Cc1cccc(C2=NN3C(=NCN3/C=C/c3ccccc3)S2)c1` [CATD 2, 2-(3-Methylphenyl)-5-[(E)-2-phenylethenyl]-5,6-dihydro[1,2,4]triazolo[5,1-b][1,3,4]thiadiazole]?
histopathological findings in larvae [2]: severe lesions that primarily affected the midgut epithelium; larvicidal activity (in words) [3]: effectively showed larvicidal activity; LC90 [3, 5]: 311.453 ppm; LC90 [3, 6]: 241.010 ppm; LC90 [3, 7]: 179.532 ppm; LC50 [3, 9]: 187 µg/mL; LC50 [3, 10]: 132 µg/mL; LC50 [3, 11]: 86.6 µg/mL; Hemolytic (%) ([4]; Conc. 25 PPM): 4.605%; Hemolytic (%) ([4]; Conc. 50 PPM): 5.367%; Hemolytic (%) ([4]; Conc. 100 PPM): 5.759%; IC50 [1]: 218 ± 0.02 µg/mL (≈ 680 µM)

Which results are given for `CC(=O)OCC(CCn1cnc2cnc(N)nc21)COC(C)=O` [FMCV, Famciclovir, reference compound]?
LC90 [3, 6]: 241.010 ppm; LC90 [3, 7]: 179.532 ppm; LC50 [3, 9]: 248 µg/mL; LC50 [3, 10]: 203 µg/mL; LC50 [3, 11]: 139 µg/mL; Hemolytic (%) ([4]; Conc. 25 PPM): 4.802%; Hemolytic (%) ([4]; Conc. 50 PPM): 6.448%; Hemolytic (%) ([4]; Conc. 100 PPM): 8.901%; IC50 [1]: 270 ± 0.2 µg/mL (≈ 840 µM)

For “1-[(E)-2-Phenylethenyl]-2-{[(3,4,5-trimethoxy phenyl) methylidene] amino}-2,5-dihydro-1H-1,2,4-triazole-3-thiol [CA 5]”, which “Vero IC50 cytotoxicity” value (Vero cells) is on record?
Its value is 223 ± 0.05 µg/mL.

Which results are given for `CC(C)=CCc1c(O)cc(O)c2c1O[C@H](c1ccccc1)CC2=O` [Glabranin, reference compound]?
LC90 [3, 5]: 311.453 ppm; LC90 [3, 6]: 241.010 ppm; LC90 [3, 7]: 179.532 ppm; LC50 [3, 9]: 258 µg/mL; LC50 [3, 10]: 199 µg/mL; LC50 [3, 11]: 140 µg/mL; Hemolytic (%) ([4]; Conc. 25 PPM): 2.326%; Hemolytic (%) ([4]; Conc. 50 PPM): 4.713%; Hemolytic (%) ([4]; Conc. 100 PPM): 5.217%; IC50 [1]: 252 ± 0.2 µg/mL (≈ 777 µM)

For `Oc1ccc(C2=NN3C(=NCN3/C=C/c3ccccc3)S2)cc1O` [CATD 3, 4-{5-[(E)-2-Phenylethenyl]-5,6-dihydro[1,2,4]triazolo[5,1-b][1,3,4]thiadiazol-2-yl}benzene-1,2-diol], which IC50 [1] is on record?
The IC50 was 270 ± 0.2 µg/mL (≈ 798 µM).

For `SC1=NCN(/C=C/c2ccccc2)N1N=Cc1ccc(Br)cc1` [CA 10, 2-{[(4-Bromophenyl)methylidene]amino}-1-[(E)-2-phenylethenyl]-2,5-dihydro-1H-1,2,4-triazole-3-thiol], which LC90 [3, 5] is on record?
The LC90 was 210.414 ppm.

And the LC90 [3, 6]?
The LC90 was 172.096 ppm.

And the LC90 [3, 7]?
The LC90 was 122.913 ppm.

What about the LC50 [3, 9] of the same compound?
Its LC50 is 156 µg/mL.

And the LC50 [3, 10]?
The LC50 was 121 µg/mL.

And the LC50 [3, 11]?
The LC50 was 50.3 µg/mL.

And the IC50 [1]?
Its IC50 is 241 ± 0.01 µg/mL (≈ 622 µM).

With `O=[N+]([O-])c1ccc(C=NN2C(S)=NCN2/C=C/c2ccccc2)cc1` [CA 9, 2-{[(4-Nitrophenyl)methylidene]amino}-1-[(E)-2-phenylethenyl]-2,5-dihydro-1H-1,2,4-triazole-3-thiol] as the compound, how does the IC50 [1] read?
The IC50 was 235 ± 0.05 µg/mL (≈ 665 µM).

With “2-{[(4-Chlorophenyl) methylidene] amino}-1-[(E)-2-phenylethenyl]-2,5-dihydro-1H-1,2,4-triazole-3-thiol [CA 1]” as the compound, how does the LC50 [3, 8] read?
The LC50 was 0.13 µM.

What about the “Vero IC50 cytotoxicity” value (Vero cells) of the same compound?
Its value is 309 ± 0.21 µg/mL.

With `NC(=S)NNC(=O)/C=C/c1ccc(N)cc1` [ACA 3, 2-[(2E)-3-(4-Aminophenyl)prop-2-enoyl]hydrazine-1-carbothioamide] as the compound, how does the IC50 [1] read?
The IC50 was 254 ± 0.03 µg/mL (≈ 1070 µM).

Which LC50 [3, 8] does the source give for “2-(3-Methylphenyl)-5-[(E)-2-phenylethenyl]-5,6-dihydro[1,2,4]triazolo[5,1-b][1,3,4]thia diazole [CATD 4]” here?
The LC50 was 0.15 µM.

And the “Vero IC50 cytotoxicity” value (Vero cells)?
The value was 252 ± 0.20 µg/mL.
